Measured values taken from ChEMBL document CHEMBL2346527, “Kinase scaffold repurposing for neglected disease drug discovery: discovery of an efficacious, lapatinib-derived lead compound for trypanosomiasis” (J Med Chem, 2013).
The source made the active and inactive calls. No cut-off for these calls is given here.

Legend:
[1] = test system: HepG2; test: Cytotoxicity against human HepG2 cells after 48 hrs by MTT assay; assay type: cell-based; conditions: HepG2, 48 h
Summary of the method: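 HepG2 cytotoxicity was read by an MTT assay adapted to 384-well format. IC50 was fitted by nonlinear regression (sigmoidal dose-response, variable slope).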

[2] = test system: Trypanosoma brucei brucei; test: Antitrypanosomal activity against bloodstream form Trypanosoma brucei brucei Lister 427 after 48 hrs by hemocytometer; assay type: functional, organism-based; conditions: Lister 427, 48 h
Summary of the method: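 Bloodstream Lister 427 cells were seeded at 2 × 10^3 cells/ml in HMI-9 medium and given drug from 200X DMSO stocks, with DMSO as control. Three independent experiments, each dose in duplicate (n = 6).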

[3] = test system: Trypanosoma brucei brucei; test: Antitrypanosomal activity against Trypanosoma brucei brucei CA427 infected in Swiss Webster mouse assessed as reduction in replication rate at 10 mg/kg, ip bid measured on day 3 by hemocytometer; assay type: functional, organism-based; parameters: dose 10 mg/kg
Summary of the method: (§1)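 Mice were infected with 10^4 T. brucei brucei CA427 cells. From 24 h post-infection, they were dosed i.p. at 10 mg/kg twice per day (20 mg/kg/day). Blood parasitemia was measured each day against untreated control mice.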

[4] = test system: Trypanosoma brucei; test: Reduction of 2C to 4C equivalents of DNA in bloodstream Trypanosoma brucei after 7 hrs by DAPI staining-based fluorescence microscopy (reference value: 40 %); assay type: functional; parameters: scale not given: the % may be the effect or the level left
[5] = test system: Trypanosoma brucei brucei; test: Antitrypanosomal activity against Trypanosoma brucei brucei CA427 infected in Swiss Webster mouse assessed as delayed detection of trypanosomes in blood at 10 mg/kg, ip bid after 24 hrs by hemocytometer; assay type: functional, organism-based; parameters: dose 10 mg/kg; summary of the method: as §1
[6] = test system: Trypanosoma brucei brucei; test: Antitrypanosomal activity against Trypanosoma brucei brucei CA427 infected in Swiss Webster mouse assessed as mouse survival at 10 mg/kg, ip bid by hemocytometer (reference value: 5 days); assay type: functional; conditions: route intraperitoneal
[7] = test system: Trypanosoma brucei; test: Antitrypanosomal activity against bloodstream Trypanosoma brucei assessed as increase in 1K2N cells after 7 hrs by DAPI staining-based fluorescence microscopy; assay type: functional, organism-based
Summary of the method: (§2)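 After 7 h with or without drug, trypanosomes were stained with DAPI and imaged by single-cell fluorescence microscopy with DIC. Nuclei (N) and kinetoplasts (K) were counted per cell to give the distribution of organelle configurations.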

[8] = test system: Trypanosoma brucei; test: Antitrypanosomal activity against bloodstream Trypanosoma brucei assessed as increase in 4C equivalents of DNA after 7 hrs by DAPI staining-based fluorescence microscopy (reference value: 25 %); assay type: functional
[9] = test system: Trypanosoma brucei brucei; test: Antitrypanosomal activity against Trypanosoma brucei brucei CA427 infected in Swiss Webster mouse assessed as mouse mortality at 10 mg/kg, po bid by hemocytometer; assay type: functional, organism-based; parameters: dose 10 mg/kg
Summary of the method: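 Mice were infected with 10^4 T. brucei brucei CA427 cells. From 24 h post-infection, they were dosed orally at 10 mg/kg twice per day (20 mg/kg/day). Daily parasitemia and survival were followed against untreated control mice.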

[10] = test system: Mus musculus; test: Toxicity in Swiss Webster mouse infected with Trypanosoma brucei brucei CA427at 40 mg/kg, po; assay type: organism-based; parameters: dose 40 mg/kg, route oral; conditions: in vivo
Summary of the method: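 Infection used 10^4 T. brucei brucei CA427 cells per mouse. Beginning 24 h later, mice received 40 mg/kg once per day in a multi-day regimen. Blood was checked for parasites over 3 days against untreated infected controls, and drug-related toxicity was noted.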

[11] = test system: Trypanosoma brucei; test: Inhibition of transferrin receptor-mediated endocytosis in bloodstream Trypanosoma brucei at 8 uM after 7 hrs by flow cytometry
[12] = test system: Brain; test: Drug uptake in BALB/c mouse brain at 40 mg/kg, po after 24 hrs; assay type: ADME, organism-based; parameters: dose 40 mg/kg, route oral; conditions: in vivo
Summary of the method: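 Mice received a single oral dose of 40 mg/kg. Drug levels in plasma and brain tissue were measured over 24 hours.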

[13] = test system: Trypanosoma brucei; test: Antitrypanosomal activity against bloodstream Trypanosoma brucei assessed as reduction in 1K1N cells after 7 hrs by DAPI staining-based fluorescence microscopy; assay type: functional, organism-based; summary of the method: as §2
[14] = test system: Trypanosoma brucei; test: Antitrypanosomal activity against bloodstream Trypanosoma brucei assessed as DNA profile alteration after 7 hrs by propidium iodide staining-based flow cytometry; assay type: functional, organism-based
Summary of the method: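 Trypanosomes were incubated 7 h with drug or without (control), then stained with propidium iodide. Flow cytometry analysed 10,000 events, and DNA content per cell (2C, 2C-4C, 4C populations) was quantified.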

SMILES	IC50 [1] [nM]	EC50 [2] [nM]	other results
O=S(=O)(c1cccc(-c2ccc3ncnc(Nc4ccc(OCc5cccc(F)c5)c(Cl)c4)c3c2)c1)N1CCCC1	> 15000	250	–
O=S(=O)(c1ccc(-c2ccc3ncnc(Nc4ccc(OCc5ccccc5)c(Cl)c4)c3c2)cc1)N1CCOCC1	> 15000	1350	–
O=S(=O)(c1ccc(-c2ccc3ncnc(Nc4ccc(OCc5ccc(C(F)(F)F)c(F)c5)c(Cl)c4)c3c2)cc1)N1CCOCC1	> 15000	540	–
O=S(=O)(c1ccc(-c2ccc3ncnc(Nc4ccc(OCc5cccc(Br)c5)c(Cl)c4)c3c2)cc1)N1CCOCC1	> 15000	680	–
CN1CCCN(S(=O)(=O)c2ccc(-c3ccc4ncnc(Nc5ccc(OCc6cccc(F)c6)c(Cl)c5)c4c3)cc2)CC1	1810	810	–
Fc1cccc(COc2ccc(Nc3ncnc4ccc(-c5cccc(N6CCCCC6)c5)cc34)cc2Cl)c1	> 15000	760	–
Clc1cc(Nc2ncnc3ccc(-c4cccc(N5CCOCC5)c4)cc23)ccc1OCc1ccccc1	> 20000	230	–
CS(=O)(=O)c1ccc(-c2ccc3ncnc(Nc4ccc(OCc5cccc(F)c5)c(Cl)c4)c3c2)cc1	> 15000	900	–
Fc1cccc(COc2ccc(Nc3ncnc4ccc(-c5cccc(N6CCOCC6)c5)cc34)cc2Cl)c1	–	42	Activity [3]: Active; Activity [4]: 25%; Activity [5]: Active; Survival [6]: 9 days; Activity [7]: Active; Activity [8]: 40%; Activity [9]: inactive; Activity [10]: Toxic; inhibition [11]: inactive; Drug uptake [12]: 5%; Activity [13]: Active; Activity [14]: Active
CN(C)S(=O)(=O)c1ccccc1-c1ccc2ncnc(Nc3ccc(OCc4cccc(F)c4)c(Cl)c3)c2c1	> 15000	1040	–
O=S(=O)(c1ccc(-c2ccc3ncnc(Nc4ccc(OCc5ccccc5F)c(Cl)c4)c3c2)cc1)N1CCOCC1	> 15000	1650	–
O=S(=O)(c1ccc(-c2ccc3ncnc(Nc4ccc(OCc5cccc(F)c5)c(Cl)c4)c3c2)cc1)N1CCCCC1	> 15000	320	–
O=S(=O)(c1ccc(-c2ccc3ncnc(Nc4ccc(OCc5cccc(F)c5)cc4)c3c2)cc1)N1CCOCC1	> 15000	650	–
O=S(=O)(c1ccc(-c2ccc3ncnc(Nc4ccccc4)c3c2)cc1)N1CCOCC1	> 3000	1440	–
O=S(=O)(c1ccc(-c2ccc3ncnc(Nc4ccc(OCc5cccc(F)c5)c(Cl)c4)c3c2)cc1)N1CCOCC1	> 15000	1390	–
O=C(c1cccc(-c2ccc3ncnc(Nc4ccc(OCc5cccc(F)c5)c(Cl)c4)c3c2)c1)N1CCCCC1	> 6000	140	–

SMILES	IC50 [1] [nM]	EC50 [2] [nM]	other results
c1ccc(Nc2ncnc3ccc(-c4cccc(N5CCOCC5)c4)cc23)cc1	7020	11000	–
Cc1ccc(Nc2ncnc3ccc(-c4ccc(S(=O)(=O)N5CCOCC5)cc4)cc23)cc1	> 15000	1150	–
O=S(=O)(c1ccc(-c2ccc3ncnc(Nc4ccc(OCc5ccc(F)cc5)c(Cl)c4)c3c2)cc1)N1CCOCC1	> 15000	1340	–
O=S(=O)(c1ccc(-c2ccc3ncnc(Nc4ccc(O)c(Cl)c4)c3c2)cc1)N1CCOCC1	> 15000	1060	–
O=S(=O)(c1cccc(-c2ccc3ncnc(Nc4ccc(OCc5cccc(F)c5)c(Cl)c4)c3c2)c1)N1CCCCC1	> 15000	460	–
COc1cc(Nc2ncnc3ccc(-c4ccc(S(=O)(=O)N5CCOCC5)cc4)cc23)ccc1OCc1cccc(F)c1	> 15000	1880	–
O=S(=O)(c1ccc(-c2ccc3ncnc(Nc4ccc(OCc5cccc(F)c5F)c(Cl)c4)c3c2)cc1)N1CCOCC1	> 15000	820	–
O=S(=O)(c1ccc(-c2ccc3ncnc(Nc4ccc(OCc5cccc(F)c5)c(Cl)c4)c3c2)cc1)N1CCNCC1	3320	280	–
O=S(=O)(c1ccc(-c2ccc3ncnc(Nc4ccc(OCc5cccc(Cl)c5)c(Cl)c4)c3c2)cc1)N1CCOCC1	> 15000	660	–
COc1cccc(COc2ccc(Nc3ncnc4ccc(-c5ccc(S(=O)(=O)N6CCOCC6)cc5)cc34)cc2Cl)c1	> 15000	1430	–
CN1CCN(S(=O)(=O)c2ccc(-c3ccc4ncnc(Nc5ccc(OCc6cccc(F)c6)c(Cl)c5)c4c3)cc2)CC1	> 15000	530	–
COc1ccc(Nc2ncnc3ccc(-c4ccc(S(=O)(=O)N5CCOCC5)cc4)cc23)cc1Cl	> 15000	820	–
Fc1cccc(COc2ccc(Nc3ncnc4ccc(-c5ccc(CN6CCOCC6)cc5)cc34)cc2Cl)c1	12900	990	–
CS(=O)(=O)c1cccc(-c2ccc3ncnc(Nc4ccc(OCc5cccc(F)c5)c(Cl)c4)c3c2)c1	> 15000	3210	–
c1ccc(COc2ccc(Nc3ncnc4ccc(-c5cccc(N6CCOCC6)c5)cc34)cc2)cc1	> 20000	180	–
O=S(=O)(c1ccc(-c2ccc3ncnc(Nc4ccc(OCc5cccc(F)c5)c(Cl)c4)c3c2)cc1)N1CCCC1	> 15000	350	–
